Laboratory results from ChEMBL document CHEMBL1138493, “Synthesis and modeling of new benzofuranone histone deacetylase inhibitors that stimulate tumor suppressor gene expression” (J Med Chem, 2009).
Calls of active or inactive are those of the source. No cut-off for these calls is given here.

How the values were obtained:
[1] = target: Histone deacetylase (Homo sapiens) (UniProt Q13547+O15379+Q9UBN7+Q92769+Q9UQL6+Q8WUI4+Q9BY41+Q96DB2+P56524+Q9UKV0+Q969S8); test: Inhibition of HDAC in human NCI-H661 cells assessed as induction of histone H4 acetylation at 3 uM after 6 hrs by Western blot analysis; type: cell-based
In short: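 NCI-H661 cells exposed to compound for 6 h, then lysed and probed by Western blot for acetylated histone H4, with tubulin acetylation blotted alongside. Blots shown are representative of three independent experiments.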

NCI-H661 [2] = test: Antiproliferative activity against human NCI-H661 cells after 48 hrs by XTT assay; type: functional, cell-based; conditions: NCI-H661, 48 h
NCI-H661 [3] = test: Increase in E-cadherin mRNA expression in human NCI-H661 cells at 300 nM by qRT-PCR relative to control; type: functional
NCI-H661 [4] = test: Increase in semaphoring 3F mRNA expression in human NCI-H661 cells at 300 nM by qRT-PCR relative to control; type: functional

| Activity [1] | IC50 (NCI-H661 [2]) [µM] | Compound | fold change (FC) (NCI-H661 [3]) | fold change (FC) (NCI-H661 [4]) |
| --- | --- | --- | --- | --- |
| Active |  | CC(/C=C/C(=O)NO)=C\C1(C)Oc2ccccc2C1=O (centres undefined) |  |  |
|  | 0.1 | CC(/C=C/C(=O)NO)=C\[C@@H](C)C(=O)c1ccc(N(C)C)cc1 [TRICHOSTATIN] | 50 | 4 |
